Data set [1] deals with T1, Cereblon/Ikaros (Homo sapiens) (UniProt Q96SW2+Q13422). Briefly: Protac activity at CRBN/IKZF1 in human KMS-11 cells assessed as induction of IKZF1 degradation at 2.5 uM incubated for 72 hrs by Western blot analysis. The class given is cell-based. In outline:
(§1)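 KMS11 or H929 myeloma cells were treated with DMSO or 2.5 μM for 72 h. IKZF1 and IKZF3 were measured by Western blot with GAPDH as loading control, representative of two independent experiments.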
For orientation: Immunoblotting shows a protein as a band on a membrane.

Data set [2] has as its target T1, Cereblon/Ikaros (Homo sapiens). The data set is described as follows: Protac activity at CRBN/IKZF1 in human NCI-H929 cells assessed as induction of IKZF1 degradation at 2.5 uM incubated for 72 hrs by Western blot analysis. The class given is cell-based. In outline: as §1
In data set [3] the target is T2, Protein cereblon/Zinc finger protein Aiolos (Homo sapiens) (UniProt Q96SW2+Q9UKT9). Briefly: Protac activity at CRBN/IKZF3 in human KMS-11 cells assessed as induction of IKZF3 degradation at 2.5 uM incubated for 72 hrs by Western blot analysis. The class given is cell-based. In outline:
as §1

The target of data set [4] is T2, Protein cereblon/Zinc finger protein Aiolos (Homo sapiens). Briefly: Protac activity at CRBN/IKZF3 in human NCI-H929 cells assessed as induction of IKZF3 degradation at 2.5 uM incubated for 72 hrs by Western blot analysis. The class given is cell-based. The essentials: as §1
Data set [5] deals with T3, Histone-lysine N-methyltransferase NSD2 (Homo sapiens, UniProt O96028).
T3 sequence (O96028 whole entry): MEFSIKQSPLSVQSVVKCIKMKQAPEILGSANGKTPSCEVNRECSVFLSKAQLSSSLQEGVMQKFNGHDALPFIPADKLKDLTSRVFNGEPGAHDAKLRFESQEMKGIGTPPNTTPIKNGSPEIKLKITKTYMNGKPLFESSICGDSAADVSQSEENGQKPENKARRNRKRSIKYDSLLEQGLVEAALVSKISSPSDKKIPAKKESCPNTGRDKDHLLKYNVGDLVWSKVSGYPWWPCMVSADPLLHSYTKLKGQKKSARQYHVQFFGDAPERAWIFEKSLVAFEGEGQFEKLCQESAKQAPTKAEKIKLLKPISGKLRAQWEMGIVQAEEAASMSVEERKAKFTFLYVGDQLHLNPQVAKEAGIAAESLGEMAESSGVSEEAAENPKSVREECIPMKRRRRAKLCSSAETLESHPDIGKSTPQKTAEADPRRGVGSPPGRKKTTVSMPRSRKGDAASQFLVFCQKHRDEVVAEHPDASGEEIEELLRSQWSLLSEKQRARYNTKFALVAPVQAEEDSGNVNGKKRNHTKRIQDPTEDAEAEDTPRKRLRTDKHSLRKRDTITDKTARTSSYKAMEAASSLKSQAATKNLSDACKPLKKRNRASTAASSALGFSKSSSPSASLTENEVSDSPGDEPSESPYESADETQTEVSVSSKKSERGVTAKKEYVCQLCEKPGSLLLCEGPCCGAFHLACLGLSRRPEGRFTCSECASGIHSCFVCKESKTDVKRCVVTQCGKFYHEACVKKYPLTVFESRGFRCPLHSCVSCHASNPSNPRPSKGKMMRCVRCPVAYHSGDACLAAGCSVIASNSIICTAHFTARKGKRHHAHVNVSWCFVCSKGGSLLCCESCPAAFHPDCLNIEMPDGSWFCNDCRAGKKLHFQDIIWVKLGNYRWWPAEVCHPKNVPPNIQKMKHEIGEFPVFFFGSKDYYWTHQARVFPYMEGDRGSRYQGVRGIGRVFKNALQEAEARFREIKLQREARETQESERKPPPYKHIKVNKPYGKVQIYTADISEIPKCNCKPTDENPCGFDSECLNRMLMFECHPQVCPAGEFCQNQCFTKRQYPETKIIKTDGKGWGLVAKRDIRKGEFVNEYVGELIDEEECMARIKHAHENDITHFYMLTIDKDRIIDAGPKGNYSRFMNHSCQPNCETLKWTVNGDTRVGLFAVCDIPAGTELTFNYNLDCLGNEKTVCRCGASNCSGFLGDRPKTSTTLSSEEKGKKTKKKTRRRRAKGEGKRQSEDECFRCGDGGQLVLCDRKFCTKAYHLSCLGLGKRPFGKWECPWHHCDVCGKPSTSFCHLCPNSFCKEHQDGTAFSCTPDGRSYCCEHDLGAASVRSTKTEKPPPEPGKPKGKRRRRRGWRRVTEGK
Briefly: Binding affinity to N-terminal GST-tagged human NSD2 PWWP1 domain (208 to 369 residues) expressed in Escherichia coli […] (DE3) cells assessed as dissociation constant by isothermal titration calorimetry assay.

The target in data set [6] is von Hippel-Lindau disease tumor suppressor/Histone-lysine N-methyltransferase NSD2 (Homo sapiens) (UniProt O96028+P40337). The data set is described as follows: Protac activity at VHL E3 ligase/ NSD2 PWWP1 domain (208 to 369 residues) in HEK293FT cells assessed as induction of NSD2 degradation at 2.5 to 10 uM incubated for 48 hrs by Western blot analysis. The class given is cell-based. As to conditions: dose 2.5-10 µM. The essentials: (§2)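 293FT cells (DMEM, 10% FBS) were treated with DMSO or compound at the indicated concentrations for 48 h. NSD2 was detected by Western blot of NP-40 lysates with GAPDH as loading control. Blots are representative of at least two independent experiments.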

The nature of data set [7]: Toxicity in Swiss albino mouse assessed as clinical signs of toxicity at 50 mg/kg, ip administered for 8 hrs. It is filed as organism-based. As to conditions: in vivo. The essentials: (§3)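 Three male Swiss albino mice received a single 50 mg/kg intraperitoneal dose as a solution in 5% NMP/45% propylene glycol/50% PEG-400 (v/v). Blood was drawn at 0.5, 2 and 8 h and plasma stored at −70 °C. Plasma levels were measured by LC–MS/MS (LLOQ 5.14 ng/mL), reported as mean ± SD of three mice; mice were watched for clinical signs.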

Data set [8] deals with T4, Protein cereblon/Histone-lysine N-methyltransferase NSD2 (Homo sapiens, UniProt O96028+Q96SW2). The data set is described as follows: Protac activity at CRBN E3 ligase/ NSD2 PWWP1 domain (208 to 369 residues) in HEK293FT cells assessed as induction of NSD2 degradation at 2.5 to 10 uM incubated for 48 hrs by Western blot analysis. As to conditions: dose 2.5-10 µM. The class given is cell-based. The essentials: as §2

Data set [9] in a line: Cmax in Swiss albino mouse at 50 mg/kg, ip by LC-MS/MS analysis. The class given is ADME, organism-based. Also on record: dose 50 mg/kg, route ip. Conditions: in vivo. The essentials: as §3
Data set [10] is described as follows: Tmax in Swiss albino mouse at 50 mg/kg, ip by LC-MS/MS analysis. The class given is ADME, organism-based. Conditions: in vivo. The essentials: as §3
The nature of data set [11]: Drug concentration in Swiss albino mouse plasma at 50 mg/kg, ip measured after 8 hrs by LC-MS/MS analysis. The class given is ADME, organism-based. In outline:
as §3

Data set [12] has as its target T2, Protein cereblon/Zinc finger protein Aiolos (Homo sapiens). The data set is described as follows: Protac activity at CRBN/IKZF3 in wild type HEK293FT cells assessed as induction of IKZF3 degradation at 0.5 to 10 uM incubated for 48 hrs by Western blot analysis. It is filed as cell-based. Conditions: dose 0.5-10 µM. In outline:
(§4)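 Wild-type 293FT cells, alongside a CRISPR-Cas9 CRBN-knockout 293FT line, were treated across a concentration range for 48 h. NSD2, IKZF3 and CRBN were immunoblotted with GAPDH as loading control, representative of at least two independent experiments.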

The target in data set [13] is T4, Protein cereblon/Histone-lysine N-methyltransferase NSD2. The data set is described as follows: Protac activity at CRBN E3 ligase/ NSD2 PWWP1 domain (208 to 369 residues) in HEK293FT cells assessed as induction of NSD2 degradation incubated for 48 hrs by Western blot analysis. The class given is cell-based. The essentials: as §2
The target is the same in data set [14]. Briefly: Protac activity at CRBN E3 ligase/ NSD2 PWWP1 domain (208 to 369 residues) in HEK293FT cells assessed as induction of NSD2 degradation by measuring maximal efficacy at 0.5 to 10 uM incubated for 48 hrs by Western blot analysis relative to control. It is filed as cell-based. As to conditions: dose 0.5-10 µM. In outline:
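293FT cells were exposed to 0.5–10 μM for 48 h. NSD2 was immunoblotted with GAPDH as loading control and band intensity quantified by densitometry to derive DC50 and Dmax. Results are mean ± SD of two independent experiments.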

The subject of a further data set is KMS-11. Briefly: Antiproliferative activity against human KMS-11 cells assessed as inhibition of cell growth at 2.5 uM incubated for 8 days by automated TC10 cell counter based analysis. The class given is functional. As to conditions: time 8.0 day. The essentials: (§5)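 KMS11 or H929 cells (RPMI 1640, 10% FBS) seeded at 0.5 million per well in triplicate, treated with 2.5 μM or DMSO for 8 days. Compound-containing medium replaced every 2 days; cells diluted periodically to stay below 1 × 10^6/mL. Viability given relative to DMSO control as mean ± SD (n = 3).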

The target of data set [15] is T4, Protein cereblon/Histone-lysine N-methyltransferase NSD2. Briefly: Protac activity at CRBN/NSD2 PWWP1 domain (208 to 369 residues) in wild type HEK293FT cells assessed as induction of NSD2 degradation at 0.5 to 10 uM incubated for 48 hrs by Western blot analysis. The class given is cell-based. As to conditions: dose 0.5-10 µM. In outline:
as §4

The subject of a further data set is NCI-H929. The data set is described as follows: Antiproliferative activity against human NCI-H929 cells assessed as inhibition of cell growth at 2.5 uM incubated for 8 days by automated TC10 cell counter based analysis. It is filed as functional. As to conditions: time 8.0 day. The essentials:
as §5

Data set [16] addresses T4, Protein cereblon/Histone-lysine N-methyltransferase NSD2. The data set is described as follows: Protac activity at CRBN E3 ligase/ NSD2 PWWP1 domain (208 to 369 residues) in HEK293FT cells assessed as induction of NSD2 degradation 5 uM by Western blot analysis. The class given is cell-based. As to conditions: time 0-72 hrs, TDE = time-dependent effect. The essentials:
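293FT cells were treated at 5 μM for 0, 12, 24, 36, 48 or 72 h. Lysates were made in 50 mM Tris-HCl pH 8.0, 150 mM NaCl, 1% NP-40, and NSD2 was immunoblotted with GAPDH as loading control.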

pKd: −log10 of the molar value. Activity calls are given as the source filed them. The calls are words filed in the database; no cut-off is given here.

Regarding `CC(C)N(Cc1ccc(C(=O)Nc2ccc(OCCCNC(=O)CNc3cccc4c3C(=O)N(C3CCC(=O)NC3=O)C4=O)cn2)cc1)C(=O)c1ccc2c(c1)OCC(=O)N2` (stereo not drawn), the result in data set [1], in data set [2], in data set [3] and in [4] was Active.

In the case of `CN1C(=O)CCC(N2C(=O)c3cccc(NCC(=O)NCCCOc4ccc(NC(=O)c5ccc(CN(C(=O)c6ccc7c(c6)OCC(=O)N7)C6CC6)cc5)nc4)c3C2=O)C1=O` (stereo not drawn), the negative-log Kd (pKd) in data set [5] is 6.05.

In the case of `Cc1ncsc1-c1ccc(CNC(=O)[C@@H]2C[C@@H](O)CN2C(=O)[C@@H](NC(=O)CCOCCOCCNC(=O)c2ccc(NC(=O)c3ccc(CN(C(=O)c4ccc5c(c4)OCC(=O)N5)C4CC4)cc3)cc2)C(C)(C)C)cc1`, the result in data set [6] was Active.

For the compound `O=C(CNc1cccc2c1C(=O)N(C1CCC(=O)NC1=O)C2=O)NCCCOc1ccc(NC(=O)c2ccc(CN(C(=O)c3ccc4c(c3)OCC(=O)N4)C3CC3)cc2)nc1` (stereo not drawn), the Activity entry in data set [7] is “Non-Toxic”; in data set [16] it was “Tde”. Also, the result in data set [8], in [1], in data set [2], in [3], in data set [4] and in data set [12] was Active. In data set [15], the outcome was Active. For the same compound, the highest concentration (Cmax) in [9] came out at 1350 nM. Further, the Tmax in [10] is 30 min. Besides, the concentration at 8 h in [11] was 980 nM. Besides, the 50% degradation concentration (DC50) in data set [13] is 5200 nM. The negative-log Kd (pKd) in data set [5] is 5.96. For the same compound, the Emax in data set [14] is over 82%. Moreover, the inhibition result with KMS-11 and in the data set with NCI-H929 was “Active” in each case.

A word on the pKd: it is the Kd on a negative log10 scale, so that one unit is a factor of ten. For orientation: Cmax means the highest concentration seen after dosing. For orientation: Tmax means the time from dosing to the highest level. Usually DC50 stands for the concentration giving 50% degradation. As usually defined, the Emax is the size of the effect at its maximum, as opposed to the concentration needed.

The values above are taken from ChEMBL document CHEMBL5137075, “Discovery of a First-in-Class Degrader for Nuclear Receptor Binding SET Domain Protein 2 (NSD2) and Ikaros/Aiolos” (J Med Chem, 2022).
